These results are taken from ChEMBL document CHEMBL1649154, “Antibiotic susceptibility and characteristics of Neisseria meningitidis isolates from the African meningitis belt, 2000 to 2006: phenotypic and genotypic perspectives” (2009).

The term MIC50 denotes the lowest concentration that inhibits either 50% of growth or 50% of the strains tested, depending on the study. Read a high MIC50 as weaker potency. Broadly, the MIC90 is an inhibitory concentration at the 90% level, which refers to growth in some studies and to a panel of isolates in others. Low values mean higher susceptibility, high ones lower susceptibility. The term MIC denotes the lowest concentration that inhibits growth of the organism. A higher MIC goes with weaker potency.

In brackets after ≈: the same amount, converted by molar mass.

What all share (format): functional
Assay [1] concerns Neisseria meningitidis. Briefly: Antibacterial activity against Beta-lactamase-negative Neisseria meningitidis by Etest method.
Assay [2] relates to Neisseria meningitidis. Briefly: Antibacterial activity against Beta-lactamase-negative Neisseria meningitidis assessed as percent susceptible isolates by Etest method. In outline:
(§1)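 Serogroup A reference strain OR173/87 included for quality control. Isolates were classed susceptible, intermediate or resistant using breakpoints drawn from several organizations.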

In assay [3] the test system is Neisseria meningitidis. Nature of the assay: Antibacterial activity against Beta-lactamase-negative Neisseria meningitidis assessed as percent intermediate isolates by Etest method. In outline:
as §1

In assay [4] the test system is Neisseria meningitidis. Nature of the assay: Antibacterial activity against Beta-lactamase-negative Neisseria meningitidis assessed as percent resistant isolates by Etest method. In outline:
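Isolates were classed resistant using breakpoints drawn from several organizations. Serogroup A reference strain OR173/87 was included for quality control.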

In assay [1], `CC1(C)S[C@@H]2[C@H](NC(=O)[C@H](N)c3ccccc3)C(=O)N2[C@H]1C(=O)O` [AMPICILLIN] showed an MIC50 of 0.064 mg/L (≈ 0.183 µM). This molecule also showed an MIC90 in assay [1] of 0.094 mg/L (≈ 0.269 µM). The results for the Activity in assay [2], in assay [3] and in assay [4] were 99%, 1% and 0%, respectively.

In assay [1], `CO/N=C(\C(=O)N[C@@H]1C(=O)N2C(C(=O)O)=C(CSc3nc(=O)c(O)nn3C)CS[C@H]12)c1csc(N)n1` [CEFTRIAXONE] returned an MIC of less than 0.002 mg/L, an MIC50 of less than 0.002 mg/L and an MIC90 of less than 0.002 mg/L. Moreover, the Activity in assay [2] worked out at 100%. Besides, the Activity in assay [3] came to 0%.

`CO/N=C(\C(=O)N[C@@H]1C(=O)N2C(C(=O)O)=C(COC(N)=O)CS[C@H]12)c1ccco1` [CEFUROXIME] returned an MIC50 in assay [1] of 0.047 mg/L (≈ 0.111 µM). Also, the MIC90 in assay [1] was determined as 0.094 mg/L (≈ 0.221 µM). Moreover, the Activity is 99% in assay [2], 1% in assay [3] and 0% in assay [4].

In the case of `O=C(N[C@H](CO)[C@H](O)c1ccc([N+](=O)[O-])cc1)C(Cl)Cl` [CHLORAMPHENICOL], in assay [1], the MIC50 was 0.75 mg/L (≈ 2.32 µM) and the MIC90 is 1 mg/L (≈ 3.09 µM). Further, in assay [2], the Activity was determined as 100%. Moreover, in assay [3], the Activity is given as 0%.

In the case of `O=C(O)c1cn(C2CC2)c2cc(N3CCNCC3)c(F)cc2c1=O` [CIPROFLOXACIN], in assay [1], the MIC50 came out at 0.004 mg/L (≈ 0.0121 µM) and the MIC90 is 0.004 mg/L (≈ 0.0121 µM). The Activity in assay [2] is on record as 100%. The Activity in assay [3] was determined as 0%.

`CC[C@H]1OC(=O)[C@H](C)[C@@H](O[C@H]2C[C@@](C)(OC)[C@@H](O)[C@H](C)O2)[C@H](C)[C@@H](O[C@@H]2O[C@H](C)C[C@H](N(C)C)[C@H]2O)[C@](C)(O)C[C@@H](C)C(=O)[C@H](C)[C@@H](O)[C@]1(C)O` [ERYTHROMYCIN] had an MIC in assay [1] of 0.032 mg/L (≈ 0.0436 µM). The MIC50 in assay [1] is 0.75 mg/L (≈ 1.02 µM). For the same molecule, the MIC90 in assay [1] came out at 1 mg/L (≈ 1.36 µM). Also, the Activity in assay [2] is recorded as 26%; in assay [3] it was 0%; in assay [4], 74%.

With `CC1(C)S[C@@H]2[C@H](NC(=O)Cc3ccccc3)C(=O)N2[C@H]1C(=O)O` [PENICILLIN G], the MIC50 in assay [1] was determined as 0.047 mg/L (≈ 0.141 µM). In assay [1], this molecule returned an MIC90 of 0.094 mg/L (≈ 0.281 µM). Besides, the results for the Activity in assay [2], in assay [3] and in assay [4] were 98%, 2% and 0%, respectively.

`CC1(C)S[C@@H]2[C@H](NC(=O)COc3ccccc3)C(=O)N2[C@H]1C(=O)O` [PENICILLIN V] yielded an MIC in assay [1] of 0.016 mg/L (≈ 0.0457 µM). This molecule gave an MIC50 in assay [1] of 0.19 mg/L (≈ 0.542 µM). The same molecule showed an MIC90 in assay [1] of 0.38 mg/L (≈ 1.08 µM). In addition, the Activity was found to be 99% in assay [2], 0% in assay [3] and 1% in assay [4].

Regarding `CO[C@H]1/C=C/O[C@@]2(C)Oc3c(C)c(O)c4c(O)c(c(/C=N/N5CCN(C)CC5)c(O)c4c3C2=O)NC(=O)/C(C)=C\C=C\[C@H](C)[C@H](O)[C@@H](C)[C@@H](O)[C@@H](C)[C@H](OC(C)=O)[C@@H]1C` [RIFAMPIN], the MIC50 in assay [1] was found to be 0.064 mg/L (≈ 0.0778 µM). This molecule registered an MIC90 in assay [1] of 0.125 mg/L (≈ 0.152 µM). The Activity worked out at 99% in assay [2], 1% in assay [3] and 0% in assay [4].

Turning to `Nc1ccc(S(=O)(=O)Nc2ncccn2)cc1` [SULFADIAZINE], the MIC50 in assay [1] was greater than 256 mg/L. The same molecule registered an MIC90 in assay [1] greater than 256 mg/L. The results for the Activity in assay [2], in assay [3] and in assay [4] were 0%, 6% and 94%, respectively.

As to `CN(C)[C@@H]1C(O)=C(C(N)=O)C(=O)[C@@]2(O)C(O)=C3C(=O)c4c(O)cccc4[C@@](C)(O)[C@H]3C[C@@H]12` [TETRACYCLINE], in assay [1], the MIC50 amounted to 2 mg/L (≈ 4.5 µM). In assay [1], this molecule registered an MIC90 of 4 mg/L (≈ 9 µM). Moreover, the values for the Activity in assay [2], in assay [3] and in assay [4] were 48%, 0% and 52%, respectively.
